Measured values collected from several papers.
Target: Ephrin type-A receptor 1 (EPHA1, Homo sapiens, UniProt P21709)
Residues used in one study (P21709 26-976): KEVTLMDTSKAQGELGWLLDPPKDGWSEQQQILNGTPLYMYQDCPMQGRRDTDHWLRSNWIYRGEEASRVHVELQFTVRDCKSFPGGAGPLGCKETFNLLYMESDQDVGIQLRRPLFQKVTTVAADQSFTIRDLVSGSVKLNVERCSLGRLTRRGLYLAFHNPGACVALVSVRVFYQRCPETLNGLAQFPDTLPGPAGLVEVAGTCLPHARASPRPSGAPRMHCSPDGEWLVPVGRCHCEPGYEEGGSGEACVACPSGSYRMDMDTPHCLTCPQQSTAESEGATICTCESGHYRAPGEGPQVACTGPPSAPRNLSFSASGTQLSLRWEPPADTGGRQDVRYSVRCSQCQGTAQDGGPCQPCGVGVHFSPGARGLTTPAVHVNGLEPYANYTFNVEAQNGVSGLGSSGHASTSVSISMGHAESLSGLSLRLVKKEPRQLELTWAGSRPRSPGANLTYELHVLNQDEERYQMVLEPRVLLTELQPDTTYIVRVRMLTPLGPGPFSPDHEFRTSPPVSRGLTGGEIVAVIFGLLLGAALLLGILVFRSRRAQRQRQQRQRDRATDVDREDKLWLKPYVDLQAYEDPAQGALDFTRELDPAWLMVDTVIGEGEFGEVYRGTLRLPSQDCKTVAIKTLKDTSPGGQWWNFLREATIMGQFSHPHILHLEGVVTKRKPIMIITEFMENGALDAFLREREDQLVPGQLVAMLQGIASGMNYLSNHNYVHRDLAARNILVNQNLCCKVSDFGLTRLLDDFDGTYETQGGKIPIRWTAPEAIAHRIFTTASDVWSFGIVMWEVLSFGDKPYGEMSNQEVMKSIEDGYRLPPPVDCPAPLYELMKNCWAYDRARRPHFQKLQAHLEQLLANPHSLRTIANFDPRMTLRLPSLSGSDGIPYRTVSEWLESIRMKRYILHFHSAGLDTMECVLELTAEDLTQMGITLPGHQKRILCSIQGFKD

O=c1[nH]c2ccccc2n1C1CCN(Cc2ccc(-c3[nH]c4cc5ncnc5cc4nc3-c3ccccc3)cc2)CC1
remaining signal (cell-free assay; 0.5 µM): 84.4%

Cc1nn(C)cc1-c1nc2c(N3CCN(Cc4ccc(Cl)cc4)CC3)c(Cl)cnc2[nH]1
remaining binding (binding, competition with immobilised ligand; 1 µM): 90%

COc1ncccc1-c1cnn2ccc(N3CCN(C(=O)OC(C)C)CC3)nc12
remaining binding (binding, competition with immobilised ligand; 1 µM): 84%

Cn1cc(-c2cccc(N3CCc4c(sc5c4CC(C)(C)C5)C3=O)c2CO)cc(Nc2ccncn2)c1=O
inhibition (enzyme activity, inhibitor; 1 µM): 3%

Cn1cncc1[C@@](O)(COc1ccc(C#N)cc1-c1ccc(OC(F)(F)F)cc1)c1ccc(C#N)cc1
remaining binding (cell-free assay, competition with immobilised ligand; 1 µM): 93%

CC(C)(C)c1cc(C=C(C#N)C#N)cc(Br)c1O
remaining activity (enzyme activity, inhibitor; 0.5 µM): 85.1%

Nc1ncc(-c2nc(N3CCOCC3)nc(N3CCOCC3)n2)c(C(F)F)n1
remaining binding (cell-free assay, competition with immobilised ligand; 10 µM): 68%

COc1cc(Nc2ncc(F)c(Nc3ccc4c(n3)NC(=O)C(C)(C)O4)n2)cc(OC)c1OC
inhibition (binding, competition with immobilised ligand; 10 µM): 98%

Cn1cc(-c2cc(F)cc(N3CCn4c(cc5c4CCCC5)C3=O)c2CO)cc(Nc2ccc(N3CCN(C4COC4)CC3)cn2)c1=O
inhibition (enzyme activity, inhibitor; 0.1 µM): 19%
